# Compound activity deposited in PubChem by several laboratories.
# Apaf-1 inh: inhibitors of human Apaf-1 apoptosome, primary screen, biochemical, DEVD-Rh110 fluorescence, uHTS | reconstituted apoptosome caspase-3 activity | inhibition, % at 20 µM | 0.71% of 330,000 active | AID 489030, 2010; active means inhibition of at least 40% at 20 µM;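 further: plate controls were DMSO wells for no effect and DEVD-CHO caspase inhibitor wells for full effect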
#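 Material: reconstituted apoptosome with Apaf-1, cytochrome c, caspase-9, procaspase-3, dATP / Buffer or medium: pH 7.5 Hepes buffer with CHAPS, BSA, DTT / Also added: cytochrome c with DEVD-Rh110 / Schedule: compound with Apaf-1, dATP, procaspase-3 30 min, then 50 min reaction, room temperature / Technique: rhodamine 110 fluorescence at Ex 480/Em 540 nm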
# PP5 inh: PP5 phosphatase inhibitors, primary screen, biochemical, fluorescence; inhibition, % at 6.7 µM; 0.18% of 320,000 active; Serine/threonine-protein phosphatase 5 (Homo sapiens), P53041; purified PP5c, OMFP substrate fluorescence; AID 1987, 2009;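 active means inhibition above the campaign's mean inhibition across all tested compounds plus 3 SD, cut at about 9.5% in these data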;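 further: 0% = DMSO only and 100% = 100 µM cantharidin control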
# TDP2 inh: human TDP2 enzyme inhibitors, primary screen, biochemical, epi absorbance, recombinant enzyme; Tyrosyl-DNA phosphodiesterase 2 (Homo sapiens), O95551; T5PNP hydrolysis, p-nitrophenol absorbance 415 nm; inhibition, % at 12.8 µM; 0.34% of 370,000 active; AID 720702, 2013;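 active means inhibition above the mean of all tested compounds plus 3 SD, set per campaign, cut at about 25% in these data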;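 further: 0% = DMSO with enzyme and 100% = buffer with substrate but no TDP2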
# Target sequence (O95551 whole entry, looked up): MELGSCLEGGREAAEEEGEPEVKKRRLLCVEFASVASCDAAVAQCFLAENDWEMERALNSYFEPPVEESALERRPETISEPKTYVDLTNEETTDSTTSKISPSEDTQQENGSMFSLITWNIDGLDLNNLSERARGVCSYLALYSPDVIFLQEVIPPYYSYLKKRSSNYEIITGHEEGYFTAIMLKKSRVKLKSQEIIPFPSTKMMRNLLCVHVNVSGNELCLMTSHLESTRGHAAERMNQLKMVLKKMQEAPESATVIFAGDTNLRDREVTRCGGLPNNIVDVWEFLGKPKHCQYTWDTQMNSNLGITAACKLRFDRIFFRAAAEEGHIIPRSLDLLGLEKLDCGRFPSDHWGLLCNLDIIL
#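 System – recombinant human TDP2 · Amount – 120 nM TDP2 per well · Buffer or medium – Mg2+-containing Tris-HCl buffer, pH 7.5 · Reagent – T5PNP substrate, 5 mM · Dosing – 12.8 µM single point, 1% DMSO · Incubation – 2 h at 37 °C · Measured by – epi absorbance · Read-out basis – percent inhibition · Benchmarks – high control without enzyme, low control DMSO plus TDP2 · Repeats – singlicate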
# PP1 inh: PP1-alpha phosphatase inhibitors, primary screen, counter-screen for PP5 inhibitor project, biochemical, fluorescence, OMFP substrate, single point | purified PP1alpha | inhibition, % at 6.7 µM | 0.9% of 320,000 active | AID 2235, 2010;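 active means inhibition above the mean inhibition of all tested compounds plus 3 SD, computed separately for each screening campaign, cut at about 15% in these data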
# Target sequence (P62136 whole entry, looked up): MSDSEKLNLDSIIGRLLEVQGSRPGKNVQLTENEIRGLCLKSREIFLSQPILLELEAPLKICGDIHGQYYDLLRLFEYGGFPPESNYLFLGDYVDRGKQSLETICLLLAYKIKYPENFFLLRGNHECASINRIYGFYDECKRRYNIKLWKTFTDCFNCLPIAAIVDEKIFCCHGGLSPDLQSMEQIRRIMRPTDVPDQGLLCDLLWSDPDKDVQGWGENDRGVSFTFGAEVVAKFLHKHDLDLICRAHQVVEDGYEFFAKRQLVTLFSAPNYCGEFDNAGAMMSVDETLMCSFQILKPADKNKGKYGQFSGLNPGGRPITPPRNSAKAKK
# GSTO1 counter: inhibitors of recombinant GSTO1, primary screen, counter-screen for RBBP9 inhibitor project, biochemical, fluorescence polarization. activity-based probe fluorescence polarization. inhibition, % at 5.96 µM. 1.1% of 300,000 active. AID 1974, 2009;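 active means inhibition above the campaign mean inhibition plus 3 SD, cut at about 35% in these data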;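 further: 0% = GSTO1-1 with DMSO and 100% = wells lacking GSTO1-1 enzyme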
# GSTO1 confirm: GSTO1 inhibitor hit confirmation, counter-screen for RBBP9 inhibitor project, biochemical, fluorescence polarization, triplicate; shares compounds with GSTO1 counter; recombinant GSTO1, probe fluorescence polarization; inhibition, % at 5.96 µM; 54% of 2,400 active; AID 2176, 2009;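 active means inhibition above the primary screen's cutoff, its mean inhibition plus 3 SD, cut at about 35% in these data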;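 further: loss of polarization as inhibitors block binding of rhodamine sulfonate ester activity probe; 0% = GSTO1 with DMSO and 100% = wells lacking GSTO1 enzyme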
# GSTO1 recomb ABPP: inhibitors of purified human GSTO1, late-stage follow-up, biochemical, gel ABPP, SE-Rh probe, percent inhibition; shares compounds with GSTO1 counter; recombinant GSTO1, gel ABPP SE-Rh probe fluorescence; inhibition, % at 1 µM; 30% of 130 active;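 active means inhibition of the enzyme GSTO1 above about 75%, limit read from the data; inactive means inhibition below that limit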
# An asterisk follows results filed as active; x = no result shown. Shown are actives, neighbours in structure and some others; about 2.1% of the full set was active somewhere.
SMILES,Apaf-1 inh,PP5 inh,TDP2 inh,PP1 inh,GSTO1 counter,GSTO1 confirm,others
O=c1c(CO)cc(CO)cc(CO)c1O,-17,8,-3,8,13,x,
COc1ccc(/C=C2\SC(=O)N(CCNC(=O)C3=COCCO3)C2=O)cc1,2,-1,-11,-1,42*,9,
C[C@@H](O[Si](c1ccccc1)(c1ccccc1)C(C)(C)C)[C@H]1C(=O)N[C@H](Cc2cn(S(=O)(=O)c3ccccc3)c3ccccc23)C(=O)N1C,x,x,-4,x,x,x,
CCN(CC)c1c2c(nc3ncnn13)CCCC2,x,x,-2,x,x,x,
O=C(/C=C/c1ccc(O)c(O)c1)NC(=O)c1ccccc1O,-9,1,-6,-3,55*,32,
O=C(O)c1ccc2cccc(O)c2n1,-20,0,6,0,39*,22,
C=CCNC(=S)NNC(=O)c1cc(O)ccc1O,9,-1,10,-3,62*,7,
O=C(CCl)N(Cc1cc(=O)[nH]c2ccccc12)c1ccccc1,10,0,6,1,85*,92*,GSTO1 recomb ABPP=54
O=C(CCl)Nc1cccc(Oc2ccccc2)c1,-6,2,7,-4,71*,97*,
CC1(c2nnnn2Cc2ccccc2)CCSCC(=O)N1Cc1cccs1 (centres undefined),x,x,-1,x,x,x,
N[C@H](C(=O)N[C@@H](Cc1ccccc1)C(=O)N1CCC2CCN(S(=O)(=O)c3ccccc3)CC21)c1ccccc1 (some centres undefined),x,x,10,x,x,x,
NC(=O)CC(NC(=O)Cc1ccc(Br)cc1)c1ccc(NCc2cc(F)ccc2F)c([N+](=O)[O-])c1 (centres undefined),2,5,7,5,15,x,
Cc1ccccc1N(Cc1cc(=O)[nH]c2ccccc12)C(=O)CCl,0,0,-10,-2,74*,75*,GSTO1 recomb ABPP=21
Nc1nc2cc3c(cc2cc1C(=O)NCCc1c[nH]c2ccccc12)OCO3,x,x,6,x,x,x,
Cc1cc(=O)n(-c2ccc(C(=O)O)cc2)[nH]1,9,6,22,-2,63*,-1,
COc1ccc2[nH]cc(C(=O)CCl)c2c1,-6,0,-6,0,83*,100*,
CC1=NN(c2ccccc2)C(=O)/C1=C\c1c(C)[nH]n(-c2ccccc2)c1=O,23,0,8,0,-2,x,
COc1ccc(OC)c(CN2C(=O)c3ccnn3CC2(C)c2nnnn2C2CCCC2)c1 (centres undefined),x,x,7,x,x,x,
Cc1cccc(N/N=C/c2ccc(O)c(O)c2O)c1,8,2,-11,1,56*,23,
Cc1ccc(/C=C2\SC(=S)N(/N=C/c3cc([N+](=O)[O-])ccc3O)C2=O)o1,-14,-1,x,6,50*,43*,
O=C(O)c1cccc(N2C(=O)c3cc([N+](=O)[O-])cc4cc([N+](=O)[O-])cc(c34)C2=O)c1,-6,0,7,-3,71*,40*,
CCOC(=O)C1=C(C)N(c2ccccc2)C(=O)/C1=C\c1ccco1,10,4,11,-1,9,x,
COc1ccc(-c2[nH]ncc2CN2CCN(Cc3cccs3)CC2)cc1F,-11,0,2,1,72*,4,
O=C1C(Cl)=C(NS(=O)(=O)c2ccc([N+](=O)[O-])cc2)C(=O)c2ccccc21,31,1,12,2,100*,88*,
CC1CCC2(CC1)CCC2NCc1ccc(Cl)cc1 (centres undefined),x,x,-7,x,x,x,
SMILES,Apaf-1 inh,PP5 inh,TDP2 inh,PP1 inh,GSTO1 counter,GSTO1 confirm,others
O=C(CSc1ncnc2scc(-c3ccc(Cl)cc3)c12)Nc1ccccc1-c1ccccc1,x,x,4,x,x,x,
COc1cc(C(C[N+](=O)[O-])c2c(C)cc3ccccn23)ccc1O (centres undefined),10,0,-1,-4,39*,7,
COc1ccccc1N(C(=O)CCl)c1cn(C(C)=O)c2ccccc12,-14,1,9,-4,71*,79*,GSTO1 recomb ABPP=14
CCN(C(=O)[C@H]1CC(=O)O[C@@H]1c1ccccc1)c1ccccc1,x,x,7,x,x,x,
CCNC(=O)CSc1nnc(-c2ccccc2)n1-c1ccc(OCC)cc1,-8,1,-2,-2,-1,x,
CCC[C@H]1OC(=O)[C@@H]2CCCN2C(=O)[C@H]([C@H](C)Cc2ccccc2)NC(=O)[C@@H]2CCCN2C(=O)[C@@H]2CCCN2C(=O)[C@H](C(C)C)OC(=O)[C@@H]2CCCN2C(=O)[C@H](C(C)C)NC(=O)C1(C)C,x,x,4,x,x,x,
ClCc1csc(-c2ccc(Cl)cc2)n1,5,2,3,-1,91*,101*,GSTO1 recomb ABPP=62
CC(=O)Oc1ccc(-c2cc3c(OC(C)=O)cc(OC(C)=O)cc3oc2=O)cc1,-5,0,-11,-7,44*,11,
C=C(C)CNC(=S)N=Nc1c(O)[nH]c2ccc([N+](=O)[O-])cc12,-11,2,-6,-1,42*,37*,
CC(C)(C)c1ccc(S(=O)(=O)NCC(=O)N2CCN(c3ncccn3)CC2)cc1,x,x,2,x,x,x,
O=C(CCl)Nc1cccc(S(=O)(=O)NC2=NCCC2)c1,-9,2,-19,-6,99*,99*,
CC(=O)N1N=C(c2ccccc2)OC1c1ccc([N+](=O)[O-])s1 (centres undefined),37,-1,x,-3,41*,14,
O=C1CC(c2ccc(O)c(O)c2)Oc2c1ccc(O)c2O (centres undefined),-23,-2,-11,4,44*,x,
O=C(CNC(=O)c1ccco1)N/N=C/c1c[nH]c2ccccc12,0,-1,9,-8,-4,x,
CC1=CC(C)(C)Nc2ccc(OC(=O)CN3C(=O)CCC3=O)cc21,-28,1,9,0,62*,9,
Cc1[nH]nc2c1C(c1ccccc1)N(c1ccccc1)C2=O (centres undefined),x,x,5,x,x,x,
S=C1NC2(CCCCCC2)NN1c1ccccc1,x,x,-16,x,x,x,
COc1ccc(NC(=O)c2onc(C)c2Cl)cc1OC,3,1,3,0,39*,7,
O=C1c2cc([N+](=O)[O-])cc3cc([N+](=O)[O-])cc(c23)C(=O)N1c1ccccn1,x,3,14,0,42*,7,
O=C1Nc2cc(C(=O)NCCCN3CCCC3)ccc2S/C1=C\c1ccccc1,24,0,1,2,-29,x,
CC1=NN(c2ccccc2)C(=O)/C1=C/c1cc(C)n(C2CC2)c1C,24,0,3,-2,5,x,
O=C(Cc1c[nH]c2ccccc12)Nc1ccc(Nc2cccnc2)c(-c2cccc(Cl)c2)c1,x,x,4,x,x,x,
Cc1ccc[n+](CC(=O)Nc2ccc([N+](=O)[O-])cc2)c1,-7,1,-9,-2,91*,95*,
